Measured values reported in ChEMBL document CHEMBL4251624, “Synthesis of podophyllotoxin linked β-carboline congeners as potential anticancer agents and DNA topoisomerase II inhibitors” (Eur J Med Chem, 2018).
The source made the active and inactive calls. No cut-off for these calls is given here.

How the values were obtained:
HeLa = experiment: Cytotoxicity against human HeLa cells after 48 hrs by MTT assay; type: functional, cell-based
Outline: (§1)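 MTT assay. Cells seeded at 1×10^4 per well in DMEM or MEM with 10% FBS and grown 24 h at 37 °C under CO2. Compounds added for 48 h, then MTT (5 mg/mL stock) for 4 h. Formazan dissolved in DMSO and read at 570 nm. IC50 is the average of three independent experiments.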

A549 = experiment: Cytotoxicity against human A549 cells after 48 hrs by MTT assay; type: functional, cell-based; details: A549, 48 h; outline: as §1
HEK293 = experiment: Cytotoxicity against HEK293 cells after 48 hrs by MTT assay; type: cell-based; details: Homo sapiens, HEK293, 48 h; outline: as §1
MDA-MB-231 = experiment: Cytotoxicity against human MDA-MB-231 cells after 48 hrs by MTT assay; type: functional, cell-based; details: MDA-MB-231, 48 h; outline: as §1
DU-145 [1] = experiment: Cytotoxicity against human DU145 cells after 48 hrs by MTT assay; type: functional, cell-based; details: DU-145, 48 h; outline: as §1
HT-29 = experiment: Cytotoxicity against human HT-29 cells after 48 hrs by MTT assay; type: functional, cell-based; details: HT-29, 48 h; outline: as §1
DU-145 [2] = experiment: Cell cycle arrest in human DU145 cells assessed as accumulation at G0/G1 phase at 1 uM after 48 hrs by propidium iodide staining based flow cytometry (reference value: 51.28%); type: functional
DU-145 [3] = experiment: Cell cycle arrest in human DU145 cells assessed as accumulation at G2/Mphase at 1 uM after 48 hrs by propidium iodide staining based flow cytometry (reference value: 21.71%); type: functional
DU-145 [4] = experiment: Cell cycle arrest in human DU145 cells assessed as accumulation at S-phase at 1 uM after 48 hrs by propidium iodide staining based flow cytometry (reference value: 24.99%); type: functional
Calf thymus DNA [5] = experiment: Binding affinity to calf thymus DNA assessed as hypochromic effect at 10 uM by fluorescence spectroscopic method; type: nucleic-acid assay; details: Bos taurus
Outline: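 Fluorescence titration at 25 °C in an acid-washed 1 cm quartz cuvette. Compound held constant at 10 μM and titrated with CT-DNA in equal steps (multiples of 0.5 μM), with a spectrum after each addition. Excitation 230 nm, emission recorded up to 600 nm.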

Homo sapiens = species on record: Homo sapiens; experiment: Inhibition of topoisomerase-2 (unknown origin) assessed as reduction in ATP-dependent decatenation of kinetoplast DNA at 10 uM after 30 mins by ethidium bromide staining based UV trans-illumination assay
Outline: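 kDNA decatenation, 20 μl reactions: 120 mM KCl, 50 mM Tris-HCl pH 8, 10 mM MgCl2, 0.5 mM DTT, 0.5 mM ATP, BSA, 200–300 ng kDNA, topo II 5 units. Incubated 37 °C for 30 min, stopped with SDS/proteinase K for 10 min at 37 °C. Products run on 1% agarose at 100 V and visualized by ethidium bromide under UV.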

Calf thymus DNA [6] = experiment: Binding affinity to calf thymus DNA assessed as hyperchromic effect […] by UV-Visible spectroscopic method; type: nucleic-acid assay; details: Bos taurus
Outline: (§2)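 UV-visible absorption titration at 25 °C in […] cuvettes. Compound held at 25.0 μM (1 ml, 1 cm path), titrated with 5 μl additions of 25.0 μM CT-DNA in 100 mM Tris-HCl pH 7.0 until absorbance saturated. Spectra recorded 200–400 nm, using freshly prepared stocks.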

DU-145 [7] = experiment: Cell cycle arrest in human DU145 cells assessed as accumulation at sub-G1 phase at 1 uM after 48 hrs by propidium iodide staining based flow cytometry (reference value: 1.49%); type: functional
Calf thymus DNA [8] = experiment: Binding affinity to calf thymus DNA assessed as hypochromicity of positive CD band at 10 to 20 uM by CD spectroscopic method relative to control; type: nucleic-acid assay; details: Bos taurus
Outline: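 CD spectra of 10 μM CT-DNA in 100 mM Tris-HCl pH 7.0, alone and with 10.0 or 20 μM compound (1:1 and 1:2 DNA:complex). Recorded 200–350 nm in a 1 mm path cuvette and averaged over 3 scans.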

DU-145 [9] = experiment: Induction of DNA damage in human DU145 cells at 10 uM after 24 hrs using propidium iodide stain by electrophoresis based fluorescence microscopic method; type: functional, cell-based
Outline: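 DU-145 cells treated at 10 μM for 24 h; about 25,000 cells embedded in agarose on slides. Electrophoresis 20 min at 40 V in 0.5% TBE pH 8. Propidium iodide stain 30 min; fluorescence imaging at 20x.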

Calf thymus DNA [10] = experiment: Binding affinity to calf thymus DNA by UV-Visible spectroscopic method; type: nucleic-acid assay; details: Bos taurus; outline: as §2

Row | Structure (SMILES) | IC50 (HeLa) [µM] | IC50 (A549) [µM] | IC50 (HEK293) [µM] | IC50 (MDA-MB-231) [µM] | IC50 (DU-145 [1]) [µM] | IC50 (HT-29) [µM] | Activity (DU-145 [2]) [%] | Activity (DU-145 [3]) [%] | Activity (DU-145 [4]) [%] | Activity (Calf thymus DNA [5]) | inhibition (Homo sapiens) | Activity (Calf thymus DNA [6]) | Activity (DU-145 [7]) [%] | Activity (Calf thymus DNA [8]) | Activity (DU-145 [9]) | Kb (Calf thymus DNA [10]) [×10⁴ /M]
1 | COc1cc([C@@H]2c3cc4c(cc3[C@@H](NC(=O)c3cc5c([nH]c6ccccc65)c(-c5ccc(C)cc5)n3)[C@H]3COC(=O)[C@H]23)OCO4)cc(OC)c1OC | 9.77 | 16.8 | 59.4 | 16.4 | 8.74 | 20 |  |  |  |  |  |  |  |  |  | 
2 | COc1cc([C@@H]2c3cc4c(cc3[C@@H](NC(=O)c3cc5c([nH]c6ccccc65)c(-c5ccc(F)c(F)c5)n3)[C@H]3COC(=O)[C@H]23)OCO4)cc(OC)c1OC | 3.72 | 2.24 | 106 | 2.9 | 1.14 | 3.53 | 18.41 | 28.08 | 39.65 | Active | Active | Active | 10.9 | Active | Active | 1
3 | COc1cc([C@@H]2c3cc4c(cc3[C@@H](NC(=O)c3cc5c([nH]c6ccccc65)c(-c5ccc(F)cc5)n3)[C@H]3COC(=O)[C@H]23)OCO4)cc(OC)c1OC | 15.5 | 10.2 | 109 | 10.7 | 5.07 | 11.5 |  |  |  |  |  |  |  |  |  | 
4 | COc1cc(-c2nc(C(=O)N[C@@H]3c4cc5c(cc4[C@@H](c4cc(OC)c(OC)c(OC)c4)[C@H]4C(=O)OC[C@@H]43)OCO5)cc3c2[nH]c2ccccc23)cc(OC)c1OC | 72.9 | 104 | 168 | 58.8 | 40.3 | 86.5 |  |  |  |  |  |  |  |  |  | 
5 | COc1cccc2c1C(=O)c1c(O)c3c(c(O)c1C2=O)C[C@@](O)(C(=O)CO)C[C@@H]3O[C@H]1C[C@H](N)[C@H](O)[C@H](C)O1 [DOXORUBICIN] |  | 1.68 |  | 1.32 | 1.86 | 1.41 |  |  |  |  |  |  |  |  |  | 
6 | COc1cc([C@@H]2c3cc4c(cc3[C@@H](NC(=O)c3cc5c([nH]c6ccccc65)c(-c5cccnc5)n3)[C@H]3COC(=O)[C@H]23)OCO4)cc(OC)c1OC | 4.72 | 2.55 | 84.3 | 3.05 | 1.98 | 6.36 |  |  |  |  |  |  |  |  |  | 
7 | COc1ccc(-c2nc(C(=O)N[C@@H]3c4cc5c(cc4[C@@H](c4cc(OC)c(OC)c(OC)c4)[C@H]4C(=O)OC[C@@H]43)OCO5)cc3c2[nH]c2ccccc23)cc1 | 21.9 | 29.4 | 65 | 34 | 16.8 | 35.6 |  |  |  |  |  |  |  |  |  | 
8 | COc1cc([C@@H]2c3cc4c(cc3[C@@H](NC(=O)c3cc5c([nH]c6ccccc65)c(-c5cccc(Oc6ccccc6)c5)n3)[C@H]3COC(=O)[C@H]23)OCO4)cc(OC)c1OC | 11.2 | 5.19 | 102 | 7.52 | 3.17 | 10.3 |  |  |  |  |  |  |  |  |  | 
9 | COc1cc([C@@H]2c3cc4c(cc3[C@@H](NC(=O)c3cc5c([nH]c6ccccc65)c(-c5ccc(C(F)(F)F)cc5)n3)[C@H]3COC(=O)[C@H]23)OCO4)cc(OC)c1OC | 32.1 | 34.1 | 63 | 75.9 | 24.8 | 46.5 |  |  |  |  |  |  |  |  |  | 
10 | COc1cc([C@@H]2c3cc4c(cc3[C@@H](NC(=O)c3cc5c([nH]c6ccccc65)c(-c5cccc(F)c5)n3)[C@H]3COC(=O)[C@H]23)OCO4)cc(OC)c1OC | 26.5 | 36.4 | 104 | 80.4 | 48.4 | 55.7 |  |  |  |  |  |  |  |  |  | 
11 | COc1cc([C@@H]2c3cc4c(cc3[C@@H](NC(=O)c3cc5c([nH]c6ccccc65)c(-c5ccc6c(c5)OCO6)n3)[C@H]3COC(=O)[C@H]23)OCO4)cc(OC)c1OC | 15.3 | 21.8 | 70.6 | 34.3 | 14.5 | 30.6 |  |  |  |  |  |  |  |  |  | 
12 | COc1cc([C@@H]2c3cc4c(cc3[C@H](O)[C@H]3COC(=O)[C@H]23)OCO4)cc(OC)c1OC [PODOFILOX] | 3.04 |  |  | 9.76 | 3.11 | 2.99 |  |  |  |  |  |  |  |  |  | 
13 | COc1ccccc1-c1nc(C(=O)N[C@@H]2c3cc4c(cc3[C@@H](c3cc(OC)c(OC)c(OC)c3)[C@H]3C(=O)OC[C@@H]32)OCO4)cc2c1[nH]c1ccccc12 | 4.12 | 1.94 | 107 | 2.69 | 1.41 | 4.3 |  |  |  |  |  |  |  |  |  | 
14 | COc1ccc(OC)c(-c2nc(C(=O)N[C@@H]3c4cc5c(cc4[C@@H](c4cc(OC)c(OC)c(OC)c4)[C@H]4C(=O)OC[C@@H]43)OCO5)cc3c2[nH]c2ccccc23)c1 | 2.92 | 1.87 | 103 | 2.64 | 1.07 | 2.68 | 18.69 | 29.16 | 41.44 | Active | Active | Active | 10.79 | Active | Active | 1
15 | COc1cc([C@@H]2c3cc4c(cc3[C@@H](NC(=O)c3cc5c([nH]c6ccccc65)c(-c5cccc6ccccc56)n3)[C@H]3COC(=O)[C@H]23)OCO4)cc(OC)c1OC | 33 | 56.9 | 77.3 | 27.9 | 22 | 23 |  |  |  |  |  |  |  |  |  | 
16 | COc1cc([C@@H]2c3cc4c(cc3[C@@H](NC(=O)c3cc5c([nH]c6ccccc65)c(-c5ccc(Cl)cc5)n3)[C@H]3COC(=O)[C@H]23)OCO4)cc(OC)c1OC | 6.61 | 3.98 | 58.9 | 3.87 | 2.65 | 5.77 |  |  |  |  |  |  |  |  |  | 
17 | COc1cc([C@@H]2c3cc4c(cc3[C@@H](NC(=O)c3cc5c([nH]c6ccccc65)c(-c5ccccc5)n3)[C@H]3COC(=O)[C@H]23)OCO4)cc(OC)c1OC | 5.26 | 2 | 75 | 2.6 | 1.68 | 6.87 |  |  |  |  |  |  |  |  |  | 
18 | COc1ccc(-c2nc(C(=O)N[C@@H]3c4cc5c(cc4[C@@H](c4cc(OC)c(OC)c(OC)c4)[C@H]4C(=O)OC[C@@H]43)OCO5)cc3c2[nH]c2ccccc23)cc1OC | 13.4 | 12.7 | 89.8 | 15.5 | 9.16 | 14.3 |  |  |  |  |  |  |  |  |  | 
19 | COc1cc([C@@H]2c3cc4c(cc3[C@@H](NC(=O)c3cc5c([nH]c6ccccc65)c(-c5cccc(Cl)c5)n3)[C@H]3COC(=O)[C@H]23)OCO4)cc(OC)c1OC | 6.09 | 3.16 | 131 | 3.29 | 2.41 | 5.26 |  |  |  |  |  |  |  |  |  | 
